Measurements: PMC6624406 (British Journal of Clinical Pharmacology, 2019)

Assays:
[1] = assay type: in vivo; conditions: human, plasma, oral
[2] = human, in vivo; cited from earlier work
Safety and tolerability = assay type: in vivo, human; conditions: for Participants reporting at least 1 AE: n = 16
Procedure, shortened: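 Phase I open-label two-part study in opioid-dependent, HIV-seronegative adults on stable once-daily opioid maintenance, 16 per part. Usual dose alone on day 1, then with test compound 600 mg ER BID on days 2–9, confined day -1 to day 10. Safety assessed by AE reports, vital signs (screening, days 1, 5, 10), ECG/physical exam (screening, day 1, day 10) and clinical labs (days 5, 9).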

HIV‐1 = conditions: cited from earlier work
[3] = Part 1, while receiving MET with FTR
[4] = Part 2, while receiving BUP/NLX with FTR

Compound | AUC [1] [ng·h/mL] | concentration at 12 h ([1]; TMR C12, geometric mean (coefficient of variation [%]), FTR 600 mg ER BID coadministered with BUP/NLX) [ng/mL] | Cmax ([1]; TMR Cmax, geometric mean (coefficient of variation [%]), FTR 600 mg ER BID coadministered with BUP/NLX) [ng/mL] | Accumulation [2] [fold] | Tolerability (Safety and tolerability; FTR 600 mg ER BID coadministered with MET or BUP/NLX) | Participants reporting headache (Safety and tolerability; [3]) [%] | Participants reporting nausea (Safety and tolerability; [3]) [%] | Participants reporting at least 1 AE (Safety and tolerability; Part 1, while receiving MET with FTR 600 mg ER BID) [%] | Participants reporting headache (Safety and tolerability; [4]) [%] | Participants reporting nausea (Safety and tolerability; [4]) [%] | Participants reporting at least 1 AE (Safety and tolerability; Part 2, while receiving BUP/NLX with FTR 600 mg ER BID) [%] | Decline in HIV‐1 RNA (HIV‐1; 8 days of functional FTR monotherapy, FTR 600 mg ER BID) [log10 copies/mL] | Rate of HIV virological suppression (HIV‐1; FTR with an optimized background therapy for 24 and 48 weeks) [%]
COc1cnc(-n2cnc(C)n2)c2[nH]cc(C(=O)C(=O)N3CCN(C(=O)c4ccccc4)CC3)c12 [TMR, temsavir] | 9760 | 468 | 2050 | < 2 |  |  |  |  |  |  |  |  | 
COc1cnc(-n2cnc(C)n2)c2c1c(C(=O)C(=O)N1CCN(C(=O)c3ccccc3)CC1)cn2COP(=O)(O)O [FTR, Fostemsavir] |  |  |  |  | well tolerated | 12.5 | 12.5 | 62.5 | 6.3 | 18.8 | 50.0 | 0.8 | 54
